According to ChEMBL document CHEMBL4411261, “Down-Regulation of the Androgen Receptor by G-Quadruplex Ligands Sensitizes Castration-Resistant Prostate Cancer Cells to Enzalutamide” (J Med Chem, 2018):
Calls of active or inactive are those of the source. The rule behind the calls is not given here.

How the values were obtained:
[1] = tested on: Quadruplex DNA; assay: Stabilization of AR G-quadruplex oligonucleotide in human 22Rv1 cells assessed as up-regulation of WNT1 mRNA expression at IC50 after 48 hrs by RT-PCR analysis; format: cell-based
Outline: (§1)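 Transcripts quantified by TaqMan real-time PCR with RNaseP as normalizer; relative quantity versus untreated cells by the 2−ΔΔCt method. Panel genes measured with a 92-gene cancer-mechanism TaqMan array.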

[2] = tested on: PC-3; assay: Synergistic cytotoxicity against human PC3 cells assessed as combination index for reduction in cell viability measured at ED75 Enzalutamide at 0.001 to 0.1 uM after 72 hrs by MTS assay based Chou and Talay's plot analysis
[3] = tested on: Quadruplex DNA; assay: Stabilization of AR G-quadruplex oligonucleotide in human LNCAP cells assessed as reduction in PSA protein level by immunoblotting assay; format: cell-based
Outline: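 Lysate proteins immunoblotted. Vinculin or β-actin used as loading control, peroxidase-linked secondary antibodies, ECL chemiluminescent detection, autoradiography, densitometric scan. Untreated cells received DMSO.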

[4] = tested on: Quadruplex DNA; assay: Stabilization of AR G-quadruplex oligonucleotide in human LNCAP cells assessed as down-regulation of KLK3 mRNA expression at IC50 after 72 hrs by RT-PCR analysis; format: cell-based
Outline: (§2)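 Cells grown in RPMI-1640 with 10% fetal calf serum, 37 °C, 5% CO2, treated at an equitoxic concentration. Transcripts quantified by TaqMan real-time RT-PCR, normalized to RNaseP, expressed as relative quantity versus untreated cells (calibrator) by the 2−ΔΔCt method.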

[5] = tested on: Quadruplex DNA; assay: Stabilization of AR G-quadruplex oligonucleotide in human DU145 cells assessed as down-regulation of ITGB3 mRNA expression at IC50 after 48 hrs by RT-PCR analysis; format: cell-based; outline: as §1
[6] = Binding affinity to 5'-Biotinylated-AGTGAGAGTGAGAGAGAGAGTGAGAGTGAGAGTGA ssDNA (unknown origin) by SPR analysis
Outline: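 SPR on streptavidin chip; 5′-biotinylated oligo folded by heating 95 °C 5 min in 10 mM lithium cacodylate, 150 mM KCl, then immobilized at 30 nM to about 600 RU; empty reference cell. Compound 0.7−400 nM in HEPES-KCl (pH 7.4, 0.15 M KCl, 3 mM EDTA) at 40 °C, 40 μL/min, 260 s contact, 600 s dissociation; glycine pH 2.0 regeneration; steady-state affinity fit; at least two independent runs.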

[7] = tested on: PNT1A; assay: Cytotoxicity against human PNT1A cells assessed as reduction in cell viability after 48 hrs by MTS assay; format: cell-based
Outline: (§3)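 Cells kept in RPMI-1640 with 10% fetal calf serum, 37 °C, 5% CO2. Seeded, after 24 h treated with 0.0001, 0.001, 0.01, 0.1, 1 and 10 μM compound (DMSO stocks freshly diluted in medium) for 48 h. MTS added 4 h, absorbance 490 nm; IC50 from curves of % viability inhibition versus DMSO-treated cells against log concentration.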

[8] = tested on: Quadruplex DNA; assay: Stabilization of AR G-quadruplex oligonucleotide in human 22Rv1 cells assessed as regulation of PTEN mRNA expression at IC50 after 48 hrs by RT-PCR analysis; format: cell-based; outline: as §1
[9] = tested on: Quadruplex DNA; assay: Stabilization of AR G-quadruplex oligonucleotide in human DU145 cells assessed as down-regulation of MAX mRNA expression at IC50 after 48 hrs by RT-PCR analysis; format: cell-based; outline: as §1
[10] = tested on: Quadruplex DNA; assay: Stabilization of AR G-quadruplex oligonucleotide in human LNCAP cells assessed as reduction in AR mRNA expression at IC50 after 72 hrs by RT-PCR analysis; format: cell-based; outline: as §2
[11] = tested on: Quadruplex DNA; assay: Stabilization of AR G-quadruplex oligonucleotide in human 22Rv1 cells assessed as down-regulation of CCND1 mRNA expression at IC50 after 48 hrs by RT-PCR analysis; format: cell-based; outline: as §1
[12] = tested on: CWR22R; assay: Synergistic cytotoxicity against human 22Rv1 cells expressing full length androgen receptor H875Y point mutant assessed as combination index for reduction in cell viability measured at ED75 Enzalutamide at 0.001 to 0.1 uM after 72 hrs by MTS assay based Chou and Talay's plot analysis; format: functional
Outline: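 Cells in RPMI-1640 with 10% fetal calf serum were exposed to ligand (0.001−0.1 μM) plus enzalutamide (0.5−50 μM) at a fixed ratio, five concentrations, for 72 h at 37 °C, 5% CO2. Viability read by MTS absorbance at 490 nm after 4 h. Combination index computed at ED50 and ED75 by the Chou–Talalay method.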

[13] = tested on: PC-3; assay: Effect on JUN mRNA expression in human PC3 cells at IC50 after 48 hrs by RT-PCR analysis; format: functional, cell-based; outline: as §1
[14] = tested on: PC-3; assay: Cytotoxicity against human PC3 cells assessed as reduction in cell viability after 48 hrs by MTS assay; format: functional, cell-based; settings: PC-3, 48 h; outline: as §3
[15] = tested on: DU-145; assay: Cytotoxicity against human DU145 cells assessed as reduction in cell viability after 48 hrs by MTS assay; format: functional, cell-based; settings: DU-145, 48 h; outline: as §3
[16] = tested on: Quadruplex DNA; assay: Stabilization of AR G-quadruplex oligonucleotide in human 22Rv1 cells assessed as reduction in basal AKT1 levels at IC50 after 48 hrs by Western immunoblot assay; format: cell-based
[17] = tested on: Quadruplex DNA; assay: Stabilization of AR G-quadruplex oligonucleotide in human 22Rv1 cells assessed as down-regulation of CCNE1 mRNA expression at IC50 after 48 hrs by RT-PCR analysis; format: cell-based; outline: as §1
[18] = tested on: Quadruplex DNA; assay: Stabilization of AR G-quadruplex oligonucleotide in human 22Rv1 cells assessed as down-regulation of MAX mRNA expression at IC50 after 48 hrs by RT-PCR analysis; format: cell-based; outline: as §1
[19] = tested on: CWR22R; assay: Effect on c-MYC mRNA expression in human 22Rv1 cells at IC50 after 48 hrs by RT-PCR analysis; format: functional, cell-based; outline: as §1
[20] = tested on: Quadruplex DNA; assay: Stabilization of AR G-quadruplex oligonucleotide in human 22Rv1 cells assessed as inhibition of telomerase activity at IC50 after 48 hrs by TRAP assay; format: cell-based
[21] = tested on: Quadruplex DNA; assay: Stabilization of AR G-quadruplex oligonucleotide in human 22Rv1 cells assessed as reduction in AKT1 phosphorylation at S473 residues at IC50 after 48 hrs by Western immunoblot assay; format: cell-based
[22] = Drug uptake in human PC3 cells at 160 nM after 24 hrs by DAPI staining-based fluorescence microscopic analysis; format: ADME, cell-based; settings: pc-3, 24 h, 0.16 µM
[23] = tested on: DU-145; assay: Effect on c-MYC mRNA expression in human DU145 cells at IC50 after 48 hrs by RT-PCR analysis; format: functional, cell-based; outline: as §1
[24] = tested on: Quadruplex DNA; assay: Stabilization of AR G-quadruplex oligonucleotide in human 22Rv1 cells assessed as reduction in AR-FL protein level by immunoblotting assay; format: cell-based
[25] = tested on: Quadruplex DNA; assay: Stabilization of 5'-FAM/3'-TAMRA labelled AR1 G-quadruplex oligonucleotide (unknown origin) assessed as change in melting temperature t1/2 at 1 uM after 16 hrs in presence of 100 mM K+ by FRET assay; format: nucleic-acid assay
Outline: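 FRET melting: FAM/TAMRA dual-labelled oligos (0.25 μM) folded in 10 mM lithium cacodylate pH 7.4 with 100 mM KCl (95 °C 5 min, cooled 4 h); ligand added at 1 μM final, 16 h room temperature. FAM emission followed 30−95 °C at 1 °C/min; curves normalized 0 to 1, T1/2 at 0.5 fraction.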

For `CN(C)CCCn1c(=O)c2ccc3c(=O)n(CCCN(C)C)c(=O)c4c5[nH]c6ccccc6[nH]c5c(c1=O)c2c34.Cl.Cl`, the Activity [1] was “Active”, the CI [2] was greater than 1 and the Activity [3] was “Active”. For the same compound, the Activity [4] was “inactive”, the Activity [5] was “Active” and the Kd [6] was 196 nM. For the same compound, the IC50 [7] was 280 nM, the Activity [8] was “Active” and the Activity [9] was “Active”. For the same compound, the Activity [10] was “inactive”, the Activity [11] was “Active” and the CI [12] was less than 1. The Activity [13] was “inactive”, the IC50 [14] was 180 nM and the IC50 [15] was 80 nM. For the same compound, the Activity [16] was “Active”, the Activity [17] was “Active” and the Activity [18] was “Active”. For the same compound, the Activity [19] was “inactive”, the inhibition [20] was “Active” and the Activity [21] was “Active”. For the same compound, the Drug uptake [22] was “Active”, the Activity [23] was “inactive” and the Activity [24] was “Active”. The ΔTm [25] was 20.5 °C.
